For test [1], the system named is Mus musculus. As to the kind of experiment: Effect on learning and memory process in CD1 albino mouse assessed as improvement in retention latency at 100 mg/kg, ip after 24 hrs by passive avoidance test. The class given is functional, organism-based. The arrangement: dose 100 mg/kg. The method in brief: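 Male CD-1 mice treated ip 30 min before training in a step-through passive avoidance box, a lighted compartment joined to a dark one by a guillotine door. Training latency recorded, then retention latency 24 h later. Mean of 15-20 mice per group.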

The subject of test [2] is Mus musculus. Put plainly: Anticonvulsant activity against pentylenetetrazole-induced convulsions in CD1 albino mouse assessed as convulsion latency at 10 mg/kg, po preincubated for 30 mins before pentylenetetrazole challenge measured for 30 mins (RVb=599 +/- 37.6 seconds). It counts as functional.
In test [3] the test system is Mus musculus. Put plainly: Effect on explorative capacity in CD1 albino mouse assessed as curiosity-related number of head plugging activity on hole at 50 mg/kg, po after 30 mins by hole-board test. The class given is functional. Put shortly: (§1)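 Hole-board test in male CD-1 mice: animals placed singly on the board and allowed to explore panel and holes. Test run 30 min after po dosing in 1% CMC (10 mL/kg). Hole entries (curiosity) and plane movements (spontaneous motility) counted; 10 mice per group, compared with CMC controls.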

The test system of test [4] is Mus musculus. Put plainly: Effect on explorative capacity in CD1 albino mouse assessed as curiosity-related number of head plugging activity on hole at 100 mg/kg, po after 30 mins by hole-board test. It counts as functional. The method in brief: as §1
The nature of test [5]: Displacement of [3H]flumazenil from GABAA/Benzodiazepine receptor in bovine brain. The arrangement: species or system Bos taurus. The method in brief:
(§2)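 Bovine brain membranes; displacement of specific [3H]flumazenil (Ro15-1788) binding. Percent inhibition measured at 10 μM; Ki determined only when inhibition at that concentration exceeded 80%. Ki given as mean ± SEM of five determinations.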
(In general: In a radioligand displacement assay an active substance lowers the binding of a labelled ligand.)

In test [6] the test system is Mus musculus. As to the kind of experiment: Effect on motor coordination in CD1 albino mouse assessed as number of falls form rotarod at 10 mg/kg, po […] measured for 30 seconds after 30 mins of dosing by rotarod test. The class given is functional. The method in brief: (§3)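 Rota-rod in male CD-1 mice with a pretest. Test substance given po in 1% CMC; falls from the rotating rod counted over 30 s, assessed 30 min after treatment.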
A general note: Falling from the rotarod earlier than controls is read as motor impairment.

Test [7] deals with Mus musculus. As to the kind of experiment: Effect on spontaneous motility in CD1 albino mouse assessed as number of movement on plane board at 10 mg/kg, po after 30 mins by hole-board test. The class given is functional. Put shortly:
as §1

Test [8] has as its system Mus musculus. Put plainly: Anticonvulsant activity against pentylenetetrazole-induced shock in CD1 albino mouse assessed as shock latency at 30 mg/kg, po preincubated for 30 mins before pentylenetetrazole challenge measured for 30 mins (RVb=253.1 +/- 13 seconds). It counts as functional. Particulars: 30 mg/kg.
In test [9] the test system is Mus musculus. Put plainly: Effect on spontaneous motility in CD1 albino mouse assessed as number of movement on plane board at 30 mg/kg, po after 30 mins by hole-board test. It counts as functional. The following applies: 30 mg/kg. Put shortly:
as §1

Test [10] concerns Mus musculus. As to the kind of experiment: Effect on explorative capacity in CD1 albino mouse assessed as curiosity-related number of head plugging activity on hole at 10 mg/kg, po after 30 mins by hole-board test. The class given is functional. The method in brief:
as §1

Test [11] relates to Mus musculus. Put plainly: Effect on spontaneous motility in CD1 albino mouse assessed as number of movement on plane board at 50 mg/kg, po after 30 mins by hole-board test. The class given is functional. The method in brief:
as §1

In test [12] the test system is Mus musculus. As to the kind of experiment: Anticonvulsant activity against pentylenetetrazole-induced shock in CD1 albino mouse assessed as shock latency at 10 mg/kg, po preincubated for 30 mins before pentylenetetrazole challenge measured for 30 mins (RVb=253.1 +/- 13 seconds). It counts as functional.
Test [13] deals with Mus musculus. Put plainly: Effect on spontaneous motility in CD1 albino mouse assessed as number of movement on plane board at 100 mg/kg, po after 30 mins by hole-board test. It counts as functional. The method in brief:
as §1

The test system of test [14] is Mus musculus. Put plainly: Effect on explorative capacity in CD1 albino mouse assessed as curiosity-related number of head plugging activity on hole at 30 mg/kg, po after 30 mins by hole-board test. Particulars: 30 mg/kg. The class given is functional. The method in brief:
as §1

Test [15] has as its system Mus musculus. Put plainly: Effect on motor coordination in CD1 albino mouse assessed as number of falls form rotarod at 30 mg/kg, po […] measured for 30 seconds after 30 mins of drug infusion by rotarod test. The class given is functional. Particulars: 30 mg/kg. Put shortly: as §3
The test system of test [16] is Mus musculus. Put plainly: Anticonvulsant activity against pentylenetetrazole-induced convulsions in CD1 albino mouse assessed as convulsion latency at 30 mg/kg, po preincubated for 30 mins before pentylenetetrazole challenge measured for 30 mins (RVb=599 +/- 37.6 seconds). The class given is functional. Particulars: 30 mg/kg.
In test [17] the test system is Mus musculus. Put plainly: Anxiogenic activity in CD1 albino mouse at 30 mg/kg, po after 30 mins by light/dark box test. The class given is functional, organism-based. The arrangement: dose 30 mg/kg. Put shortly: (§4)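 Male CD-1 mice (22-24 g) given test substance po in 1% CMC (10 mL/kg), tested 30 min later in a light/dark box. Transfers between compartments and time spent in the illuminated side were measured. Values are mean ± SEM of 15-20 mice; compared with controls.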

Test [18] deals with Mus musculus. Put plainly: Anxiogenic activity in CD1 albino mouse at 1 mg/kg, po after 30 mins by light/dark box test. More on the design: dose 1 mg/kg. The class given is functional, organism-based. Put shortly:
as §4

For test [19], the system named is Mus musculus. As to the kind of experiment: Effect on spontaneous motility in CD1 albino mouse assessed as number of movement on plane board at 3 mg/kg, po after 30 mins by hole-board test. The class given is functional. Put shortly: as §1
Test [20] deals with Mus musculus. As to the kind of experiment: Effect on ethanol-induced sleeping time in CD1 albino mouse assessed as increase in duration of loss of righting reflex at 10 mg/kg, po preincubated 30 mins before ethanol challenge. The class given is functional, organism-based. The arrangement: dose 10 mg/kg.
For test [21], the system named is Mus musculus. Put plainly: Effect on ethanol-induced sleeping time in CD1 albino mouse assessed as increase in duration of loss of righting reflex at 3 mg/kg, po preincubated 30 mins before ethanol challenge. It counts as functional, organism-based. The arrangement: dose 3 mg/kg.
For another test, the species on record is Bos taurus. As to the kind of experiment: Displacement of [3H]flumazenil from GABAA/Benzodiazepine receptor in bovine brain at 10 uM. Put shortly: as §2
In test [22] the test system is Mus musculus. As to the kind of experiment: Effect on motor coordination in CD1 albino mouse assessed as number of falls form rotarod at 3 mg/kg, po administered 60 mins before test measured for 30 seconds after 30 mins of drug infusion by rotarod test. The class given is functional. Put shortly: as §3
For test [23], the system named is Mus musculus. As to the kind of experiment: Effect on learning and memory process in CD1 albino mouse assessed as improvement in retention latency at 3 mg/kg, po after 24 hrs by passive avoidance test. It counts as functional, organism-based. More on the design: dose 3 mg/kg. Put shortly: (§5)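 Step-through passive avoidance in a two-compartment box (lit and dark compartments joined by a guillotine door). Male CD-1 mice dosed po (1% CMC) 30 min before training; retention tested 24 h later. Training and retention latencies recorded; mean ± SEM of 15-20 mice versus controls.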

For test [24], the system named is Mus musculus. As to the kind of experiment: Effect on explorative capacity in CD1 albino mouse assessed as curiosity-related number of head plugging activity on hole at 3 mg/kg, po after 30 mins by hole-board test. It counts as functional. The method in brief:
as §1

The subject of test [25] is Mus musculus. Put plainly: Effect on learning and memory process in CD1 albino mouse assessed as improvement in retention latency at 1 mg/kg, po after 24 hrs by passive avoidance test. The class given is functional, organism-based. The arrangement: dose 1 mg/kg. The method in brief: as §5
Test [26] concerns Mus musculus. As to the kind of experiment: Anxiogenic activity in CD1 albino mouse at 10 mg/kg, po after 30 mins by light/dark box test. It counts as functional, organism-based. More on the design: dose 10 mg/kg. The method in brief: as §4
For test [27], the system named is Mus musculus. As to the kind of experiment: Anxiogenic activity in CD1 albino mouse at 3 mg/kg, po after 30 mins by light/dark box test. The class given is functional, organism-based. More on the design: dose 3 mg/kg. The method in brief:
as §4

Test [28] relates to Mus musculus. As to the kind of experiment: Anticonvulsant activity against pentylenetetrazole-induced shock in CD1 albino mouse assessed as shock latency at 3 mg/kg, po preincubated for 30 mins before pentylenetetrazole challenge measured for 30 mins (RVb=253.1 +/- 13 seconds). The class given is functional.
In test [29] the test system is Mus musculus. Put plainly: Anticonvulsant activity against pentylenetetrazole-induced convulsions in CD1 albino mouse assessed as convulsion latency at 3 mg/kg, po preincubated for 30 mins before pentylenetetrazole challenge measured for 30 mins (RVb=599 +/- 37.6 seconds). The class given is functional.
Test [30] concerns Mus musculus. Put plainly: Anxiogenic activity in CD1 albino mouse at 3 mg/kg, po after 30 mins by light/dark box test in presence of flumazenil. It counts as functional, organism-based. The arrangement: dose 3 mg/kg. Put shortly: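 Light/dark box in male CD-1 mice. Test substance given po in 1% CMC 30 min before the test, with flumazenil 100 mg/kg ip (saline) co-treatment. Transfers between compartments and time in the lit side recorded. Mean ± SEM of 15-20 mice.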

Calls of active or inactive are those of the source. The rule behind the calls is not given here.

With `CCOC(=O)c1ncn2c1CN(C)C(=O)c1cc(F)ccc1-2`, the outcome in the test on Mus musculus [1] was Active.

Take `CC(Oc1ccc2c(c1)n1ncc(I)c1n[n+]2[O-])c1ccccc1` (single isomer, unassigned; (-)): the Activity in the test with Mus musculus [2] (10 mg/kg) is 1078 s; with Mus musculus [3] it was 13.3; in the test with Mus musculus [4] it was 22.9; in the test on Mus musculus [6] (10 mg/kg), 2; in the test on Mus musculus [7] (10 mg/kg) it was 61.9; in the test on Mus musculus [8] it was 323.7 s. Moreover, the Activity came out at 56.8 in the test with Mus musculus [9]; 27 with Mus musculus [10] (10 mg/kg); 44 with Mus musculus [11]; 513 s in the test on Mus musculus [12] (10 mg/kg); 59.2 with Mus musculus [13]; 34.5 with Mus musculus [14]. The Activity with Mus musculus [15] is 1.6; with Mus musculus [16], 549.2 s. In test [5], the Ki came to 2.1 nM.

On to `[O-][n+]1nc2c(I)cnn2c2cc(Oc3ccccc3)ccc21`, for which the Activity was 345.5 s in the test with Mus musculus [2]; 73.2 in the test with Mus musculus [19]; 0.6 with Mus musculus [6]; greater than 80% in the test listed under Bos taurus; 0.9 in the test with Mus musculus [22]; 63.8 in the test with Mus musculus [7]. In addition, the Activity in the test on Mus musculus [24] amounted to 38; with Mus musculus [10], 39.8; with Mus musculus [12] it was 243.6 s; in the test on Mus musculus [28], 264.7 s; in the test with Mus musculus [29] it was 516.1 s. Besides, the result in the test on Mus musculus [17], in the test on Mus musculus [18], in the test with Mus musculus [20], in the test on Mus musculus [21], in the test with Mus musculus [23] and with Mus musculus [25] was Active. In addition, the result in the test with Mus musculus [26] and with Mus musculus [27] was Active. Also, in [5], the affinity corresponds to a Ki of 8.6 nM. For the same compound, the result with Mus musculus [30] was inactive.

In general, Ki refers to the dissociation constant of the complex between target and ligand, obtained from inhibition or displacement. A high value points to lower affinity.

The record behind these values is ChEMBL document CHEMBL1158477, “Synthesis, in vivo evaluation, and molecular modeling studies of new pyrazolo[5,1-c][1,2,4]benzotriazine 5-oxide derivatives. Identification of a bifunctional hydrogen bond area related to the inverse agonism” (J Med Chem, 2009).
